This note sets out measurements from ChEMBL document CHEMBL4406821, “Novel dual inhibitors targeting CDK4 and VEGFR2 synergistically suppressed cancer progression and angiogenesis” (Eur J Med Chem, 2019).

The target in experiment [1] is Vascular endothelial growth factor receptor 2 (Homo sapiens, UniProt P35968). As to the kind of experiment: Inhibition of recombinant human VEGFR2 (790 to end residues) using myelin ba as substrate at 1 uM incubated for 40 mins by [gamma-33P]-ATP based radiometric assay relative to control. The method, boiled down:
(§1)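 Kinase panel profiling at 1 μM performed by Eurofins KinaseProfiler; percent inhibition reported as mean of two independent experiments.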

Another experiment concerns HeLa. As to the kind of experiment: Antiproliferative activity against human HeLa cells assessed as reduction in cell viability measured after 72 hrs by CCK8 assay. It counts as functional, cell-based. The method, boiled down: (§2)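 Cells were seeded at 3×10³ cells/well and exposed to a range of concentrations or vehicle for 72 h. Viability was read by CCK-8 at 450 nm, with DMSO as blank and five replicates per sample. IC50 was calculated from the dose-response.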
On the technique in general: Tetrazolium dyes change colour on reduction, which living cells bring about.

Experiment [2] deals with CDK4/Cyclin D3 (Homo sapiens) (UniProt P11802+P30281). The experiment in a line: Inhibition of recombinant full length human CDK4/Cyclin D3 using Rb-fragmen as substrate at 1 uM incubated for 40 mins by [gamma-33P]-ATP based radiometric assay relative to control. It counts as protein-complex assay. The essentials:
as §1

In a further experiment the test system is T47D. As to the kind of experiment: Antiproliferative activity against human T47D cells assessed as reduction in cell viability measured after 72 hrs by CCK8 assay. The experiment is classed as functional, cell-based. The essentials: as §2

Chain of Vascular endothelial growth factor receptor 2 (P35968 whole entry): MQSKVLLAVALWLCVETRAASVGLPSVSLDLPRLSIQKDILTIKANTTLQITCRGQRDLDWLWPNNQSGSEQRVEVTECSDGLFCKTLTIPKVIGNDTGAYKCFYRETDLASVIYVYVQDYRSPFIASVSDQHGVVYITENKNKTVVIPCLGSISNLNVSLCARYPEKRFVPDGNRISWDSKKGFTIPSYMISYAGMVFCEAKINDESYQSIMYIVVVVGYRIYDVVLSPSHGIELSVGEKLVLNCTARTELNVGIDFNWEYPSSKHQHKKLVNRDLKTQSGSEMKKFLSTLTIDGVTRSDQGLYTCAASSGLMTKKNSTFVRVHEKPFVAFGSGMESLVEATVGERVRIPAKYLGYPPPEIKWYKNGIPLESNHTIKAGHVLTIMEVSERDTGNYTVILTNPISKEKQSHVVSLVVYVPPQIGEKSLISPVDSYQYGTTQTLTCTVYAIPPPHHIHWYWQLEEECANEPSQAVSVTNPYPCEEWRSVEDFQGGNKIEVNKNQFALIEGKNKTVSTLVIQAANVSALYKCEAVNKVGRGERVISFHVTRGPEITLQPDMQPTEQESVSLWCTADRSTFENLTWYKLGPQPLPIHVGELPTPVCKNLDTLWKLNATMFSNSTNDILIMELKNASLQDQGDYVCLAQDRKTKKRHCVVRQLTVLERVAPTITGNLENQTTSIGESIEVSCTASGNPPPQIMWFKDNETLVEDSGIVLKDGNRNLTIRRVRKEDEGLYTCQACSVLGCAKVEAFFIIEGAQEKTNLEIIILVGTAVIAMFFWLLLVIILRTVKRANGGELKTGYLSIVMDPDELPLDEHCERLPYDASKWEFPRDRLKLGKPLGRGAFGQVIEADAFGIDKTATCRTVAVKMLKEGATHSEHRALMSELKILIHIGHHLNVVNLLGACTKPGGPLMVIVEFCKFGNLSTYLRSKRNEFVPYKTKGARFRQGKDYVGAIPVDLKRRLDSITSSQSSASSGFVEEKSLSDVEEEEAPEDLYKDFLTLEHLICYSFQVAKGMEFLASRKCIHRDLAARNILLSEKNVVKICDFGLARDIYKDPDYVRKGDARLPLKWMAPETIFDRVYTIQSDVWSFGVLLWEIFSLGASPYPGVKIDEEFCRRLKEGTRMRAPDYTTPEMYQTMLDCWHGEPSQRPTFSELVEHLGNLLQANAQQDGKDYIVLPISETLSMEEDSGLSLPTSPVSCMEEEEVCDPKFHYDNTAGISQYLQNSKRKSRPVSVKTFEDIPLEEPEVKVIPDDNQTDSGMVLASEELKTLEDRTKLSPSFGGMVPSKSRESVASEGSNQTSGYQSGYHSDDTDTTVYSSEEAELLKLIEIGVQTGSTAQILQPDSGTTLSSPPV

Usually inhibition stands for the change of the read-out against control, counted positive when it falls. For `CN(C)C(=O)c1cc2cnc(Nc3ccc(NC(=O)C4(C(=O)Nc5ccc(F)cc5)CC4)cc3)nc2n1C1CCCC1`, in experiment [1], the inhibition came to 0%.

One may read the IC50 as the concentration needed to halve the response being measured. For the molecule `Cc1cccc(NC(=O)C2(C(=O)Nc3ccc(Nc4ncc(F)c(-c5cc(F)c6nc(C)n(C(C)C)c6c5)n4)cc3)CC2)c1`, the inhibition was 95% in experiment [1] and 97% in experiment [2]. Also, the IC50 came out at 178 nM with HeLa and 202 nM in the experiment on T47D.

For the molecule `Cc1nc2c(F)cc(-c3nc(Nc4ccc(NC(=O)C5(C(=O)Nc6cccc(Cl)c6)CC5)cc4)ncc3F)cc2n1C(C)C`, the results for the inhibition in experiment [1] and in experiment [2] were 90% and 74%, respectively.

In the case of `CC(C)n1nnc2ccc(-c3nc(Nc4ccc(NC(=O)C5(C(=O)Nc6ccc(Br)cc6)CC5)cc4)ncc3F)cc21`, the figures for the inhibition in experiment [1] and in experiment [2] were 52% and 24%, respectively.

For `Cc1ccc(NC(=O)C2(C(=O)Nc3ccc(Nc4ncc(F)c(-c5ccc6nnn(C(C)C)c6c5)n4)cc3)CC2)cc1`, the inhibition in experiment [1] came to 78%; in experiment [2] it was 81%.

Regarding `Cc1nc2c(F)cc(-c3nc(Nc4ccc(NC(=O)C5(C(=O)Nc6cccc(Br)c6)CC5)cc4)ncc3F)cc2n1C(C)C`, the inhibition in experiment [1] is 90%; in experiment [2], 83%.

For `CC(C)n1nnc2ccc(-c3nc(Nc4ccc(NC(=O)C5(C(=O)Nc6ccc(C(F)(F)F)cc6)CC5)cc4)ncc3F)cc21`, the inhibition was 56% in experiment [1] and 31% in experiment [2].

For `CC(C)n1nnc2ccc(-c3nc(Nc4ccc(NC(=O)C5(C(=O)Nc6ccc(Cl)c(C(F)(F)F)c6)CC5)cc4)ncc3F)cc21`, the inhibition in experiment [1] worked out at 41%; in experiment [2], 8%.

On to `Cc1cccc(NC(=O)C2(C(=O)Nc3ccc(Nc4ncc(F)c(-c5ccc6nnn(C(C)C)c6c5)n4)cc3)CC2)c1`, for which the inhibition came out at 73% in experiment [1] and 75% in experiment [2].

`Cc1nc2c(F)cc(-c3nc(Nc4ccc(NC(=O)C5(C(=O)Nc6ccc(F)cc6)CC5)cc4)ncc3F)cc2n1C(C)C`: the inhibition in experiment [1] is 91%; in experiment [2] it was 98%. The half-maximal inhibitory concentration (IC50) with HeLa came out at 191 nM; in the experiment with T47D, 25.5 nM.

As for `Cc1nc2c(F)cc(-c3nc(Nc4ccc(CNC(=O)C5(C(=O)Nc6ccc(Cl)cc6)CC5)cc4)ncc3F)cc2n1C(C)C`, the inhibition in experiment [1] was determined as 91%; in experiment [2], 88%.

In the case of `CC(C)n1nnc2ccc(-c3nc(Nc4ccc(NC(=O)C5(C(=O)Nc6ccc(F)cc6)CC5)cc4)ncc3F)cc21`, the inhibition in experiment [1] is 84%; in experiment [2], 69%.

Turning to `Cc1nc2c(F)cc(-c3nc(Nc4ccc(CNC(=O)C5(C(=O)Nc6ccc(Cl)c(C(F)(F)F)c6)CC5)cc4)ncc3F)cc2n1C(C)C`, the inhibition in experiment [1] came out at 57%; in experiment [2], 51%.

Consider `Cc1nc2c(F)cc(-c3nc(Nc4ccc(NC(=O)C5(C(=O)Nc6ccc(C(F)(F)F)cc6)CC5)cc4)ncc3F)cc2n1C(C)C`, for which the values for the inhibition in experiment [1] and in experiment [2] were 80% and 74%, respectively.

Turning to `CC(C)n1nnc2ccc(-c3nc(Nc4ccc(NC(=O)C5(C(=O)Nc6cccc(Cl)c6)CC5)cc4)ncc3F)cc21`, the inhibition in experiment [1] was 60%; in experiment [2], 50%.

`Cc1nc2c(F)cc(-c3nc(Nc4ccc(NC(=O)C5(C(=O)Nc6ccc(Br)cc6)CC5)cc4)ncc3F)cc2n1C(C)C`: the inhibition was 91% in experiment [1] and 90% in experiment [2]. The IC50 was determined as 597 nM in the experiment with HeLa and 120 nM with T47D.

Take `Cc1nc2c(F)cc(-c3nc(Nc4ccc(CNC(=O)C5(C(=O)Nc6ccc(C(F)(F)F)cc6)CC5)cc4)ncc3F)cc2n1C(C)C`: the results for the inhibition in experiment [1] and in experiment [2] were 74% and 37%, respectively.

Consider `CC(C)n1nnc2ccc(-c3nc(Nc4ccc(NC(=O)C5(C(=O)Nc6cccc(C(F)(F)F)c6)CC5)cc4)ncc3F)cc21`, for which the inhibition was found to be 46% in experiment [1] and 13% in experiment [2].

Consider `Cc1ccc(NC(=O)C2(C(=O)NCc3ccc(Nc4ncc(F)c(-c5cc(F)c6nc(C)n(C(C)C)c6c5)n4)cc3)CC2)cc1`, for which the inhibition was 95% in experiment [1] and 97% in experiment [2]. Further, the IC50 in the experiment on HeLa is 252 nM; with T47D, 771 nM.

Take `CC(C)n1nnc2ccc(-c3nc(Nc4ccc(NC(=O)C5(C(=O)Nc6cccc(F)c6)CC5)cc4)ncc3F)cc21`: the inhibition in experiment [1] turned out to be 69%; in experiment [2], 79%.

`Cc1nc2c(F)cc(-c3nc(Nc4ccc(NC(=O)C5(C(=O)Nc6ccc(Cl)cc6)CC5)cc4)ncc3F)cc2n1C(C)C`: the inhibition in experiment [1] was determined as 74%; in experiment [2], 76%.

Take `CC(C)n1nnc2ccc(-c3nc(Nc4ccc(NC(=O)C5(C(=O)Nc6cccc(Br)c6)CC5)cc4)ncc3F)cc21`: the inhibition stood at 55% in experiment [1] and 34% in experiment [2].

`CC(C)n1nnc2ccc(-c3nc(Nc4ccc(NC(=O)C5(C(=O)Nc6ccc(Cl)cc6)CC5)cc4)ncc3F)cc21`: the values for the inhibition in experiment [1] and in experiment [2] were 59% and 21%, respectively.

Regarding `Cc1nc2c(F)cc(-c3nc(Nc4ccc(NC(=O)C5(C(=O)Nc6cccc(F)c6)CC5)cc4)ncc3F)cc2n1C(C)C`, the inhibition in experiment [1] stood at 90%; in experiment [2], 96%. Further, the results for the IC50 in the experiment on HeLa and in the experiment on T47D were 106 nM and 29.3 nM, respectively.

Consider `Cc1nc2c(F)cc(-c3nc(Nc4ccc(NC(=O)C5(C(=O)Nc6ccc(Cl)c(C(F)(F)F)c6)CC5)cc4)ncc3F)cc2n1C(C)C`, for which the inhibition in experiment [1] stood at 68%; in experiment [2] it was 34%.

For `Cc1nc2c(F)cc(-c3nc(Nc4ccc(CNC(=O)C5(C(=O)Nc6ccc(Br)cc6)CC5)cc4)ncc3F)cc2n1C(C)C`, the inhibition amounted to 90% in experiment [1] and 93% in experiment [2]. The results for the IC50 in the experiment on HeLa and with T47D were 330 nM and 109 nM, respectively.

Take `Cc1nc2c(F)cc(-c3nc(Nc4ccc(NC(=O)C5(C(=O)Nc6cccc(C(F)(F)F)c6)CC5)cc4)ncc3F)cc2n1C(C)C`: the inhibition in experiment [1] came out at 80%; in experiment [2], 31%.
